From ChEMBL document CHEMBL4699407, “Isoquinoline thiosemicarbazone displays potent anticancer activity with in vivo efficacy against aggressive leukemias” (RSC Med Chem, 2020)
Activity calls are given as the source filed them. No cut-off for these calls is given here.

Legend:
MIA PaCa-2 [1] = test: Induction of apoptosis in human MIA PaCa-2 cells assessed as reduction in viable cells at 25 nM in presence of Cu2+ and ATRi incubated for 72 hrs by annexin V and propidium iodide staining based flow cytometry analysis relative to control; type: functional
Summary of the method: (§1)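 Cells given 25 nM compound with or without 20 μM Cu(II) and/or the ATR inhibitor VE-822 at 250 nM for 72 h. Stained with annexin V-FITC and propidium iodide, then analysed on a five-laser flow cytometer to score viable, early apoptotic, late apoptotic and necrotic fractions against vehicle.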

SW1990 = test: Cytotoxicity against human SW1990 cells assessed as reduction in cell viability in presence of Cu2+ incubated for 72 hrs by cell titer-glo luminescent cell viability assay; type: functional, cell-based; conditions: SW1990, 72 h
Summary of the method: (§2)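 Cells were grown in DMEM or RPMI with 10% FBS, without antibiotics, at 37 °C, 20% O2, 5% CO2. Adherent lines were seeded at 500 cells/well. Serially diluted compound was given with 20 μM Cu(II) (CuCl2) for 72 h; leukemia models received pre-formed 1:1 copper complex. ATP was read by CellTiter-Glo luminescence. IC50 is relative to DMSO-treated cells.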

MIA PaCa-2 [2] = test: Induction of mitochondrial ROS generation in human MIA PaCa-2 cells at 25 nM in presence of Cu2+ incubated for 24 hrs by MitoSox red dye based flow cytometry analysis; type: functional; conditions: Mitochondria
Summary of the method: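 Exposure was 25 nM compound plus 20 μM Cu(II) for 24 h. Cells washed, stained with MitoSOX for 30 min at 37 °C, washed with PBS and analysed by flow cytometry. Mean ± SD, n = 2, Student t-test.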

MIA PaCa-2 [3] = test: Induction of apoptosis in human MIA PaCa-2 cells assessed as increase in necrotic cells at 25 nM in presence of ATRi incubated for 72 hrs by annexin V and propidium iodide staining based flow cytometry analysis relative to control; type: functional; summary of the method: as §1
MIA PaCa-2 [4] = test: Cytotoxicity against human MIA PaCa2 cells assessed as reduction in cell viability at 25 nM in presence of Cu2+ and BCPS incubated for 24 hrs by trypan blue assay; type: functional, cell-based
Summary of the method: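 MIAPACA2 cells were given 25 nM compound plus 20 μM Cu(II) for 24 h, with or without the membrane-impermeable copper chelator bathocuproine disulfonate (300 μM). Viable cells were measured by trypan blue exclusion on a Vi-Cell counter.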

MIA PaCa-2 [5] = test: Cytotoxicity against human MIA PaCa2 cells assessed as reduction in cell viability in presence of Cu2+ incubated for 72 hrs by cell titer-glo luminescent cell viability assay; type: functional, cell-based; conditions: MIA PaCa-2, 72 h; summary of the method: as §2
MIA PaCa-2 [6] = test: Anti-OXPHOS activity in human MIA PaCa-2 cells assessed as reduction in oxygen consumption rate at 25 nM in presence of Cu2+ incubated for 24 hrs by […]; type: functional, cell-based; conditions: Mitochondria
Summary of the method: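 Cellular Mito Stress Test: cells treated 24 h with 25 nM compound plus 20 μM Cu(II), then incubated in unbuffered DMEM with 25 mM glucose, 1 mM pyruvate and 2 mM glutamine. OCR was read on an XF24 analyzer and normalized per μg protein. It was read at baseline and after serial 1 μM oligomycin, 0.75 μM FCCP, and 1 μM rotenone plus myxothiazol.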

MIA PaCa-2 [7] = test: Induction of apoptosis in human MIA PaCa-2 cells assessed as increase in late apoptotic cells at 25 nM incubated for 72 hrs by annexin V and propidium iodide staining based flow cytometry analysis relative to control; type: functional; summary of the method: as §1
[8] = Cytotoxicity against human HPDE cells assessed as reduction in cell viability in presence of Cu2+ incubated for 72 hrs by cell titer-glo luminescent cell viability assay; type: cell-based; summary of the method: as §2
ASPC1 = test: Cytotoxicity against human ASPC1 cells assessed as reduction in cell viability in presence of Cu2+ incubated for 72 hrs by cell titer-glo luminescent cell viability assay; type: functional, cell-based; conditions: ASPC1, 72 h; summary of the method: as §2
MIA PaCa-2 [9] = test: Induction of apoptosis in human MIA PaCa-2 cells assessed as increase in early apoptotic cells at 25 nM incubated for 72 hrs by annexin V and propidium iodide staining based flow cytometry analysis relative to control; type: functional; summary of the method: as §1
MIA PaCa-2 [10] = test: Induction of DNA damage in human MIA PaCa-2 cells assessed as decrease in dATP level at 25 nM in presence of Cu2+ incubated for 48 hrs by LC-MS/MS analysis; type: functional, cell-based
Summary of the method: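 Cells in DMEM or RPMI with 10% FBS, 37 °C, 5% CO2. Treated with 25 nM compound plus 20 μM Cu(II) for 48 h. Nucleotide pools quantified by LC-MS/MS with multiple reaction monitoring. Cells were in glucose-free DMEM with 10% dialyzed FBS and 11 mM [U-13C6]glucose for 48 h, and glucose-labeled pools were compared. Mean ± SD, n = 3, two-way ANOVA with Bonferroni correction.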

MIA PaCa-2 [11] = test: Induction of DNA damage in human MIA PaCa-2 cells assessed as decrease in TTP level at 25 nM in presence of Cu2+ incubated for 48 hrs by LC-MS/MS analysis; type: functional, cell-based
Summary of the method: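 MIAPACA2 cells were given 25 nM compound plus 20 μM Cu(II) for 48 h in glucose-free DMEM with 10% dialyzed FBS and 11 mM [U-13C6]glucose. Nucleotide pools were quantified by LC-MS/MS with multiple reaction monitoring. Mean ± SD, n = 3, two-way ANOVA with Bonferroni correction.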

**Q.** What does the source list for CN(C)C(=S)NN=Cc1nccc2cc(F)ccc12?
**A.** Activity (MIA PaCa-2 [1]): 27.8%; IC50 (SW1990): 1 nM; Activity (MIA PaCa-2 [2]): Active; Activity (MIA PaCa-2 [3]): 7.34%; Activity (MIA PaCa-2 [4]): inactive; IC90 (MIA PaCa-2 [5]): 21.6 nM; Activity (MIA PaCa-2 [6]): Active; Activity (MIA PaCa-2 [7]): 0.79%; Activity [8]: Non-Toxic; IC50 (ASPC1): 1 nM; Activity (MIA PaCa-2 [9]): 1.85%; Activity (MIA PaCa-2 [10]): inactive; Activity (MIA PaCa-2 [11]): inactive
